In ChEMBL document CHEMBL2074208, “P-glycoprotein inhibition by glibenclamide and related compounds” (Pflugers Arch, 1999):
Each block holds one compound with its values, some of them ahead of it.

Assays:
[1] = molecular target: Multidrug resistance protein 1a (Rattus norvegicus) (UniProt Q6PSM0); test: TP_TRANSPORTER: increase in Glibenclamide intracellular accumulation (Glibenclamide: 0.0525 uM, Vinblastine: 100 uM) in CC531mdr+ cells; format: functional, cell-based
In short: (§1)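 Confluent CC531mdr+ monolayers, held colchicine-free ≥12 h, were preincubated 10 min at 37 °C in buffer A with inhibitor or 0.1% DMSO. They were then exposed 60 min to [³H]glibenclamide (2.5 µCi/ml; 52.5 nM glibenclamide) with inhibitor. After an ice-cold buffer wash, acid extraction (0.1 N HNO₃) and scintillation counting, uptake was expressed as % of the inhibitor-free control; n≥3.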

[2] = molecular target: Multidrug resistance protein 1a (Rattus norvegicus) (UniProt Q6PSM0); test: TP_TRANSPORTER: increase in Colchicine intracellular accumulation (Colchicine: 0.035 uM, BM-208: 100 uM) in CC531mdr+ cells; format: functional, cell-based
In short: (§2)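 CC531mdr+ monolayers were grown to confluence and kept colchicine-free for ≥12 h. They were preincubated 10 min at 37 °C in buffer A (pH 7.4) with inhibitor or 0.1% DMSO, then incubated 60 min in buffer A with [³H]colchicine (2.5 µCi/ml; 35 nM colchicine) plus the same additions. After an ice-cold wash, radioactivity was extracted with 0.1 N HNO₃ and counted. Accumulation is given as % of the no-inhibitor control; n≥3.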

[3] = molecular target: Multidrug resistance protein 1a (Rattus norvegicus) (UniProt Q6PSM0); test: TP_TRANSPORTER: increase in Glibenclamide intracellular accumulation (Glibenclamide: 0.0525 uM, BM-208: 100 uM) in CC531mdr+ cells; format: functional, cell-based; in short: as §1
[4] = molecular target: T1, ATP-dependent translocase ABCB1 (Homo sapiens, UniProt P08183); test: TP_TRANSPORTER: increase in Colchicine intracellular accumulation (Colchicine: 0.0175 uM, BM-208: 100 uM) in CEM/VBL600 cells; format: functional, cell-based; conditions: cem/vbl600, 100 µM
T1 sequence (P08183 whole entry): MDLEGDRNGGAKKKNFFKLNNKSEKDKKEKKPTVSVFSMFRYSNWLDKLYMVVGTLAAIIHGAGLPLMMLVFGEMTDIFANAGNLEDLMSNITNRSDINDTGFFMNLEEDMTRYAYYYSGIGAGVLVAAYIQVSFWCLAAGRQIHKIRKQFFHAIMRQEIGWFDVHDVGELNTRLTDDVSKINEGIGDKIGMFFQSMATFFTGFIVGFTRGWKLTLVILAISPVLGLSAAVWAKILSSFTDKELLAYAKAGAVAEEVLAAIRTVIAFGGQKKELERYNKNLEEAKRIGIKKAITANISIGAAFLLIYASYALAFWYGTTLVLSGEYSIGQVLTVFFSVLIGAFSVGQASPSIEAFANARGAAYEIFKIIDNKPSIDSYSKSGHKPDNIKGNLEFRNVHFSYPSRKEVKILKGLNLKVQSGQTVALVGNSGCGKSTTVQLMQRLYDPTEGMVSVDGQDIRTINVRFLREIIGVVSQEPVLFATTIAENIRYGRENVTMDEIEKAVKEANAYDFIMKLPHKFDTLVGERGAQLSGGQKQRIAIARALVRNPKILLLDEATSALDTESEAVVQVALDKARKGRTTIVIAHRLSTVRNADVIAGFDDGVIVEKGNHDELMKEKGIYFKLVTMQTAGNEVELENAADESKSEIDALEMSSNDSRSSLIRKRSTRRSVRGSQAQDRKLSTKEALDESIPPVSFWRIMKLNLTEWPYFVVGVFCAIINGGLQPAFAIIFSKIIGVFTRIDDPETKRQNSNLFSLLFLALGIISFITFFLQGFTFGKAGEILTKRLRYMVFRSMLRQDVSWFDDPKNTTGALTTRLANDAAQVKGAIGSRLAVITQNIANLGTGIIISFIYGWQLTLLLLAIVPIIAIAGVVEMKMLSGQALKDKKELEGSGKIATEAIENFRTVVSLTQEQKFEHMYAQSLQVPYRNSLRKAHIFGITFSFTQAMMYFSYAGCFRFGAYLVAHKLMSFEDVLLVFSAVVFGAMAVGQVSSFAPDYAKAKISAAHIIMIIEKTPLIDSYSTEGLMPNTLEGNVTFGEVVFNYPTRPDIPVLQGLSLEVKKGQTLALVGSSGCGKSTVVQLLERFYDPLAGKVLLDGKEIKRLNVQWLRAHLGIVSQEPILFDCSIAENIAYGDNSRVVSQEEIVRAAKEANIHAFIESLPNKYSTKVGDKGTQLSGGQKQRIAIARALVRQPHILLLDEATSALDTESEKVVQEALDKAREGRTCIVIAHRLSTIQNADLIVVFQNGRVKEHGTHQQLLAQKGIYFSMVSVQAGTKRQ
In short: (§3)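 1.5×10⁶ viable cells were preincubated 10 min at 37 °C with inhibitor or 0.1% DMSO. [³H]colchicine (final 1.25 µCi/ml; 17.5 nM) was added for 60 min at 37 °C. Cells were pelleted at 4 °C, washed ice-cold and counted by scintillation. Uptake is given as % of the no-inhibitor control; n≥3.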

[5] = molecular target: T1, ATP-dependent translocase ABCB1; test: TP_TRANSPORTER: inhibition of Azidopine photoaffinity labelling (Azidopine: 0.16 uM, BM-208: 100 uM) in membranes from CEM/VBL600 cells; conditions: cem/vbl600, 100 µM
[6] = molecular target: Multidrug resistance protein 1a (Rattus norvegicus) (UniProt Q6PSM0); test: TP_TRANSPORTER: increase in Colchicine intracellular accumulation (Colchicine: 0.035 uM, Glibenclamide: 100 uM) in CC531mdr+ cells; format: functional, cell-based; in short: as §2
[7] = molecular target: T1, ATP-dependent translocase ABCB1; test: TP_TRANSPORTER: increase in Colchicine intracellular accumulation (Colchicine: 0.0175 uM, Glibenclamide: 100 uM) in CEM/VBL600 cells; format: functional, cell-based; conditions: cem/vbl600, 100 µM; in short: as §3
[8] = molecular target: T1, ATP-dependent translocase ABCB1; test: TP_TRANSPORTER: inhibition of Azidopine photoaffinity labelling (Azidopine: 0.16 uM, BM-223: 100 uM) in membranes from CEM/VBL600 cells; conditions: cem/vbl600, 100 µM
[9] = molecular target: Multidrug resistance protein 1a (Rattus norvegicus) (UniProt Q6PSM0); test: TP_TRANSPORTER: increase in Glibenclamide intracellular accumulation (Glibenclamide: 0.0525 uM, BM-223: 100 uM) in CC531mdr+ cells; format: functional, cell-based; in short: as §1
[10] = molecular target: T1, ATP-dependent translocase ABCB1; test: TP_TRANSPORTER: increase in Colchicine intracellular accumulation (Colchicine: 0.0175 uM, BM-223: 100 uM) in CEM/VBL600 cells; format: functional, cell-based; conditions: cem/vbl600, 100 µM; in short: as §3
[11] = molecular target: Multidrug resistance protein 1a (Rattus norvegicus) (UniProt Q6PSM0); test: TP_TRANSPORTER: increase in Colchicine intracellular accumulation (Colchicine: 0.035 uM, BM-223: 100 uM) in CC531mdr+ cells; format: functional, cell-based; in short: as §2
[12] = molecular target: Multidrug resistance protein 1a (Rattus norvegicus) (UniProt Q6PSM0); test: TP_TRANSPORTER: increase in Colchicine intracellular accumulation (Colchicine: 0.035 uM, Vinblastine: 100 uM) in CC531mdr+ cells; format: functional, cell-based; in short: as §2
[13] = molecular target: T1, ATP-dependent translocase ABCB1; test: TP_TRANSPORTER: increase in Colchicine intracellular accumulation (Colchicine: 0.0175 uM, Vinblastine: 100 uM) in CEM/VBL600 cells; format: functional, cell-based; conditions: cem/vbl600, 100 µM; in short: as §3

Chain of Multidrug resistance protein 1a (Rattus norvegicus) (Q6PSM0 as listed by the source): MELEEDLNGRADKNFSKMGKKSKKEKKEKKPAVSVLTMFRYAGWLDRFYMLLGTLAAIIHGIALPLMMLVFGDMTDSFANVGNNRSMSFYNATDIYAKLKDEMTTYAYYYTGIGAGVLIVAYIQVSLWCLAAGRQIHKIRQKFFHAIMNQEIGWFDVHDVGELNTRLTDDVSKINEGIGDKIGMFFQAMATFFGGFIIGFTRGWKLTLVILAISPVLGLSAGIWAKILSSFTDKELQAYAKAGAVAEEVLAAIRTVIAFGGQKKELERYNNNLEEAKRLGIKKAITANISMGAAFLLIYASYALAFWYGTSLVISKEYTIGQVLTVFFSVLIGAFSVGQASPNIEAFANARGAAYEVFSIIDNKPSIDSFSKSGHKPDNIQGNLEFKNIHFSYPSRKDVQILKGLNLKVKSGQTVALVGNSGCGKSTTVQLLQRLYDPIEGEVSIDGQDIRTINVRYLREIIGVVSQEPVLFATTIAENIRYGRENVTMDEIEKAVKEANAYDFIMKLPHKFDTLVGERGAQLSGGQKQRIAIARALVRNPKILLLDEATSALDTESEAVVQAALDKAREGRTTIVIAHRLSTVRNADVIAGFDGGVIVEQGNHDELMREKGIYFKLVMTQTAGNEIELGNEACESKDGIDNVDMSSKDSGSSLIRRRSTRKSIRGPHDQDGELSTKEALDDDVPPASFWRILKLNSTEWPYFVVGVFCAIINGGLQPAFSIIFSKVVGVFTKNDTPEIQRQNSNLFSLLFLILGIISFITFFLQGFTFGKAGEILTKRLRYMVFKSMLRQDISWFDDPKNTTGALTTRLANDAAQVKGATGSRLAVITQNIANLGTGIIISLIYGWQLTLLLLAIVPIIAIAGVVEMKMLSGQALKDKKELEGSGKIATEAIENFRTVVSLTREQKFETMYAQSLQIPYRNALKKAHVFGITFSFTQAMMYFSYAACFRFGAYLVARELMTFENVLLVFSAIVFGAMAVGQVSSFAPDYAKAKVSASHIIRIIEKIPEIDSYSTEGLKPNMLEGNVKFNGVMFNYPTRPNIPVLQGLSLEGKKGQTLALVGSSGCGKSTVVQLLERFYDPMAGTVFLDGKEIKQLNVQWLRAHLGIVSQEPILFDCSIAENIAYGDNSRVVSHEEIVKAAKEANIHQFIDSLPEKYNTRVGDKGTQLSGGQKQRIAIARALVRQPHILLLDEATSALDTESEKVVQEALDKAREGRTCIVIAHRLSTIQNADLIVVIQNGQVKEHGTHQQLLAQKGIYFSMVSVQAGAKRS

Activity [1]: inhibitor [+]
SMILES: COc1ccc(CCN(C)CCCC(C#N)(c2ccc(OC)c(OC)c2)C(C)C)cc1OC (centres undefined)

Activity [2]: inhibitor [+] | Activity [3]: inhibitor [+] | Activity [4]: inhibitor [+] | Activity [5]: inhibitor [+]
SMILES: COc1ccc(Cl)cc1C(=O)NCCc1ccc(S(=O)(=O)N/C(=N/C#N)NC2CCCCC2)cc1

Activity [6]: inhibitor [+] | Activity [7]: inhibitor [+]
SMILES: COc1ccc(Cl)cc1C(=O)NCCc1ccc(S(=O)(=O)NC(=O)NC2CCCCC2)cc1 [GLYBURIDE]

Activity [8]: inhibitor [+] | Activity [9]: inhibitor [+] | Activity [10]: inhibitor [+] | Activity [11]: inhibitor [+]
SMILES: COc1ccc(Cl)cc1C(=O)NCCc1ccc(S(=O)(=O)N/C(=N/C#N)NC2CCC(C)CC2)cc1 (centres undefined)

Activity [12]: inhibitor [+] | Activity [1]: inhibitor [+] | Activity [13]: inhibitor [+]
SMILES: CC[C@]1(O)C[C@@H]2CN(CCc3c([nH]c4ccccc34)[C@@](C(=O)OC)(c3cc4c(cc3OC)N(C)[C@H]3[C@@](O)(C(=O)OC)[C@H](OC(C)=O)[C@]5(CC)C=CCN6CC[C@]43[C@@H]65)C2)C1 [VINBLASTINE]
